Source: paper PMC3461514 (The Journal of Cell Biology, 2012)
Changes are numbered by the printed parent chain. Numbers in names are those of the source.

B1: GST-KRIT1 F123(R452E) (protein)
chain: EKVRIYRMDGSYRSVELKHGNNTTVQQIMEGMELSQETQQYFTIWICSENLSLQLKPYHKPLQHVRDWPEILAELTNLDPQRETPQLFLRRDVRLPLEVEKQIEDPLAILILFDEARYNLLKGFYTAPDAKLITLASLLLQIVYGNYESKKHKQGFLNEENLKSIVPVTKLKSKAPHWTNRILHEYKNLSTSEGVSKEMHHLQRMFLQNCWEIPTYGAAFFTGQIFTKASPSNHKVIPVYVGVNIKGLHLLNMETKALLISLKYGCFMWQLGDTDTCFQIHSMENKMSFIVHTKQAGLVVKLLMKLNGQLMPTER
modifications: left off: GST, end not stated, kept
B2: KRIT1(L717,721A): human KRIT1 Leu717/Leu721 to Ala mutant, used as FERM domain or full-length protein (protein)
chain: B1 chain with E33R, L298A, L302A
modifications: left off: GST, end not stated, kept

Columns and labels:
Rap1 = target: T1, Rap1 (Homo sapiens, UniProt P62834, G12V); assay: Pull-down of HA-Rap1V12 from HEK293 cell lysates by GST-KRIT1 F123 variants; assay type: binding
T1 sequence (P62834 1-184 G12V): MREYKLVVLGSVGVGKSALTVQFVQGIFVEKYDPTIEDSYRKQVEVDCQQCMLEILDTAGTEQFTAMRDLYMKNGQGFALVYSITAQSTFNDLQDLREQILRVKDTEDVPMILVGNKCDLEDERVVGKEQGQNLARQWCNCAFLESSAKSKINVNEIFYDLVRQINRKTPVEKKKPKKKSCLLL
Outline: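 HEK293 cells were transfected (Lipofectamine Plus) with HA-Rap1A(G12V) cDNA, then lysed after 24 h in cold 50 mM Tris-HCl pH 7.4, 150 mM NaCl, 0.5% NP-40, 5 mM MgCl2 plus protease inhibitors. Bead-immobilized GST-KRIT1 FERM variants (WT or L717,721A; 10 µg) were incubated with 350 µg clarified lysate overnight at 4°C. Beads were washed, run on 4–20% SDS-PAGE and immunoblotted with monoclonal anti-HA (1:4,000).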

HEG1-C19 peptide = HEG1-C19 peptide (Homo sapiens, UniProt Q9ULI3); assay: Affinity chromatography of KRIT1 FERM variants on HEG1-C19 peptide matrix; assay type: binding; conditions: GFP-KRIT1 FERM from HEK293 cell lysates
Outline: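 Pull-down: human HEG1 C19 cytoplasmic tail model protein (His6, N-terminal in vivo biotinylation tag, E. coli-expressed) immobilized on beads; 10 µg added to 350 µg clarified lysate of HEK293 transfected 24 h with GFP-KRIT1 FERM WT or L717,721A; lysis in 50 mM Tris-HCl pH 7.4, 150 mM NaCl, 0.5% NP-40, 5 mM MgCl2 plus protease inhibitors; 4°C overnight; washed, 4–20% SDS-PAGE, anti-GFP immunoblot; three experiments.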

Molecule	interaction with Rap1 (Rap1)	binding to the HEG1-C19 peptide (HEG1-C19 peptide)
B1	does not bind to Rap1	–
B2	–	markedly reduced binding
